Test results as given in ChEMBL document CHEMBL2157903, “2-Arylbenzofuran-based molecules as multipotent Alzheimer's disease modifying agents” (Eur J Med Chem, 2012).
Activity calls are given as the source filed them. The rule behind the calls is not given here.

How the values were obtained:
Cholinesterase = Cholinesterase (Homo sapiens, UniProt P06276); experiment: Inhibition of human serum BuChE using butyrylthiocholine iodide as substrate preincubated for 20 mins prior to substrate addition by Ellman's method
How it was run: (§1)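 Ellman method with acetylthiocholine iodide (AChE) or butyrylthiocholine iodide (BuChE) as substrate. Enzyme and inhibitor preincubated 20 min at 37 °C before substrate addition. Blanks without enzyme corrected for non-enzymatic hydrolysis. Five inhibitor concentrations giving 20-80% inhibition. IC50 from linear regression of % inhibition vs log final concentration. Mean of two or three independent measurements, each in triplicate.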

Acetylcholinesterase [1] = molecular target: T1, Acetylcholinesterase (Homo sapiens, UniProt P22303); experiment: Inhibition of human recombinant AChE using acetylthiocholine iodide as substrate preincubated for 20 mins prior to substrate addition by Ellman's method; how it was run: as §1
[2] = Induction of amyloid beta (25 to 35) fibril formation at 10 uM incubated up to 6 hrs by UV-Vis spectrophotometry
How it was run: (§2)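 Aβ25-35, sonicated 1 min, was mixed in 10 mM phosphate buffer (pH 7.2) with compound added in MeOH, on ice. Polymerization was followed by UV-visible spectroscopy at 190–380 nm over 0–6 h. Compound-alone spectra were subtracted, and peptide-alone and curcumin controls were run in parallel. IC50 (0.1–50 range) came from a sigmoidal least-squares fit. At least three independent runs.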

Cannabinoid receptor 1 [3] = molecular target: T2, Cannabinoid receptor 1 (Homo sapiens, UniProt P21554); experiment: Displacement of [3H]CP-55940 from human recombinant CB1 receptor expressed in HEK293 cells after 90 mins; assay type: cell-based
How it was run: (§3)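 Membranes from HEK-293 cells stably expressing human recombinant CB1 (Bmax 2.5 pmol/mg) or CB2 (Bmax 4.7 pmol/mg). Incubated with [3H]-CP-55,940 (CB1 0.14 nM, Kd 0.18 nM; CB2 0.084 nM, Kd 0.31 nM) and increasing compound concentrations for 90 min at 30 °C. Non-specific binding defined with 10 […] 55212-2. IC50 by non-linear regression, converted to Ki by Cheng-Prusoff. Means of at least n = 3.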

Cannabinoid receptor 1 [4] = molecular target: T2, Cannabinoid receptor 1; experiment: Displacement of [3H]CP-55940 from human recombinant CB1 receptor expressed in HEK293 cells at 10 uM after 90 mins; assay type: cell-based
How it was run: (§4)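 Membranes from HEK-293 cells stably expressing human recombinant CB1 or CB2 were incubated with [³H]-CP-55,940 (0.14 nM for CB1; 0.084 nM for CB2) plus test compound for 90 min at 30 °C. Non-specific binding was defined with WIN 55212-2. Percent displacement of bound radioligand at the maximum tested concentration is reported. At least n = 3 experiments.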

Cannabinoid receptor 2 [5] = molecular target: T3, Cannabinoid receptor 2 (Homo sapiens, UniProt P34972); experiment: Displacement of [3H]CP-55940 from human recombinant CB2 receptor expressed in HEK293 cells after 90 mins; assay type: cell-based; how it was run: as §3
Cannabinoid receptor 2 [6] = molecular target: T3, Cannabinoid receptor 2; experiment: Displacement of [3H]CP-55940 from human recombinant CB2 receptor expressed in HEK293 cells at 10 uM after 90 mins; assay type: cell-based
Cannabinoid receptor 1 [7] = molecular target: T2, Cannabinoid receptor 1; experiment: Displacement of [3H]CP-55940 from human recombinant CB1 receptor expressed in HEK293 cells at 25 uM after 90 mins; assay type: cell-based; how it was run: as §4
Cannabinoid receptor 2 [8] = molecular target: T3, Cannabinoid receptor 2; experiment: Displacement of [3H]CP-55940 from human recombinant CB2 receptor expressed in HEK293 cells at 25 uM after 90 mins; assay type: cell-based; how it was run: as §4
Acetylcholinesterase [9] = molecular target: T1, Acetylcholinesterase; experiment: Pseudo-irreversible inhibition of human recombinant AChE using acetylthiocholine iodide as substrate preincubated for 20 mins prior to substrate addition by Ellman's method
Acetylcholinesterase [10] = molecular target: T1, Acetylcholinesterase; experiment: Ratio of rivastigmine IC50 to compound IC50 for human recombinant AChE
[11] = Inhibition of amyloid beta (25 to 35) fibril formation incubated up to 6 hrs by UV-Vis spectrophotometric analysis; how it was run: as §2
[12] = Inhibition of amyloid beta (25 to 35) fibril formation at 10 uM incubated up to 6 hrs by UV-Vis spectrophotometric analysis
How it was run: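 Aβ25-35 at 100 μM final, in 10 mM phosphate buffer pH 7.2, sonicated 1 min on addition. Compound added in MeOH at 10 μM final, with curcumin reference alongside. Polymerization followed by UV-vis at 190-380 nm over 0-6 h. Spectra of compound alone were subtracted. At least three independent runs.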

[13] = Ratio of curcumin IC50 to compound IC50 for amyloid beta (25 to 35)
SH-SY5Y [14] = experiment: Neuroprotective activity in human SH-SY5Y cells assessed as inhibition of amyloid beta (25 to 35)-induced cytotoxicity at 30 uM after 3 hrs by MTT assay; assay type: functional
How it was run: (§5)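 SH-SY5Y cells in DMEM with 10% FBS were seeded at 3 × 10⁴/well for 24 h. They were exposed for 3 h at 37 °C to HFIP-pretreated unaggregated Aβ25-35 with or without compound (1–30 range). Viability was read by MTT (5 mg/mL, 2 h; isopropanol; 570/690 nm) as % of untreated control. Percentage protection is given at the highest concentration. Mean ± SD of at least two experiments.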

SH-SY5Y [15] = experiment: Neuroprotective activity in human SH-SY5Y cells assessed as inhibition of amyloid beta (25 to 35)-induced cytotoxicity after 3 hrs by MTT assay; assay type: functional, cell-based; how it was run: as §5
[16] = molecular target: Amyloid-beta precursor protein (Homo sapiens) (UniProt P05067); experiment: Inhibition of amyloid beta (25 to 35) binding to plasma membrane surface of human Sh-SY5Y cells at 30 uM after 30 mins by congo red-based spectrophotometry; assay type: cell-based
How it was run: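 SH-SY5Y cells were seeded at 5 × 10³/well for 24 h, then given fresh medium with Aβ25-35 and compound for 10, 20 and 30 min. After two PBS washes, bound peptide was stained with Congo red in PBS for 20 min. Absorbance was read at 540 nm and expressed as % of untreated cells.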

SH-SY5Y [17] = experiment: Neuroprotective effect in human SH-SY5Y cells assessed as inhibition of amyloid beta (25 to 35)-induced ROS production at 30 uM after 3 hrs by DHE-based fluorimetric analysis; assay type: functional, cell-based
How it was run: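 SH-SY5Y cells were seeded at 1 × 10⁴/well on culture slides for 24 h and treated with Aβ25-35 with or without compound for 3 h. ROS was measured with DHE loaded for 15 min in the dark, then 1 h in serum-free DMEM at 37 °C. Fluorescence microscopy covered four random fields of 50–100 cells each, scored as densitometry per cell versus untreated cells. Mean ± SD of three experiments.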

T3 sequence (P34972 whole entry): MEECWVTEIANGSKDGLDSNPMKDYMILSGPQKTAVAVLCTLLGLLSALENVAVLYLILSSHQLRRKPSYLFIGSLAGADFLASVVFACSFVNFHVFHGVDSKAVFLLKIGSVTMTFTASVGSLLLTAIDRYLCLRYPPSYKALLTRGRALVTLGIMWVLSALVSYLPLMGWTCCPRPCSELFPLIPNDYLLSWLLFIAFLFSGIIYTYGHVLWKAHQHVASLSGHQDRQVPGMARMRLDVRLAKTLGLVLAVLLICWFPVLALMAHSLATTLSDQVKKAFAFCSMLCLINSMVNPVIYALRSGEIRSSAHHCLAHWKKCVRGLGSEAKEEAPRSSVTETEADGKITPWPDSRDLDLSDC
T2 sequence (P21554 whole entry): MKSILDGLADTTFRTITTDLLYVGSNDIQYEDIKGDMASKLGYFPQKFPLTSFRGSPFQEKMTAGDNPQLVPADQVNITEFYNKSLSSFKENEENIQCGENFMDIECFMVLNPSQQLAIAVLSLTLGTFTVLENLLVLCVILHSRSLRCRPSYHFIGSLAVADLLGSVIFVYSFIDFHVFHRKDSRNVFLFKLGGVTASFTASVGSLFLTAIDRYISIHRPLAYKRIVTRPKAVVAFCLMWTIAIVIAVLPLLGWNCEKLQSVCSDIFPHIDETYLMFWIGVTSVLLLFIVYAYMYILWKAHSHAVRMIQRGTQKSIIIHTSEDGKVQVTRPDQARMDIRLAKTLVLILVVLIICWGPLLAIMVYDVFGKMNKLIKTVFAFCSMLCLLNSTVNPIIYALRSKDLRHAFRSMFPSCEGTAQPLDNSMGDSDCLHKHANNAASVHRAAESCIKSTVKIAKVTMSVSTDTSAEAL
Sequence of Cholinesterase (P06276 whole entry): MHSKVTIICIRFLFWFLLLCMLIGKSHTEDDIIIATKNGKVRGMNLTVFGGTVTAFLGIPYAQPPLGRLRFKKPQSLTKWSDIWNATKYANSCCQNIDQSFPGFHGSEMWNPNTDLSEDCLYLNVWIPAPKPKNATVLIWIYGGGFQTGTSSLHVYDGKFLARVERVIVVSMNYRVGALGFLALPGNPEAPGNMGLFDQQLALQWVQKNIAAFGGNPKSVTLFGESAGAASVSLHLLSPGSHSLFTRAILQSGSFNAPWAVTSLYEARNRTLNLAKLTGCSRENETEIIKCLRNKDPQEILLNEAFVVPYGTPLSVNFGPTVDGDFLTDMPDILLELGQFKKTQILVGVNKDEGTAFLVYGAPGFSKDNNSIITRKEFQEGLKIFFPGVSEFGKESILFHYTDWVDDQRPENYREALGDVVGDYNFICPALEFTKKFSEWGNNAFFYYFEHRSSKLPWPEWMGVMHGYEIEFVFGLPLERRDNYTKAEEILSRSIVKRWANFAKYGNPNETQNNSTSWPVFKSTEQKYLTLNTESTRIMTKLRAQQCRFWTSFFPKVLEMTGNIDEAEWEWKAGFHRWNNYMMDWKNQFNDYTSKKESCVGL
T1 sequence (P22303 whole entry): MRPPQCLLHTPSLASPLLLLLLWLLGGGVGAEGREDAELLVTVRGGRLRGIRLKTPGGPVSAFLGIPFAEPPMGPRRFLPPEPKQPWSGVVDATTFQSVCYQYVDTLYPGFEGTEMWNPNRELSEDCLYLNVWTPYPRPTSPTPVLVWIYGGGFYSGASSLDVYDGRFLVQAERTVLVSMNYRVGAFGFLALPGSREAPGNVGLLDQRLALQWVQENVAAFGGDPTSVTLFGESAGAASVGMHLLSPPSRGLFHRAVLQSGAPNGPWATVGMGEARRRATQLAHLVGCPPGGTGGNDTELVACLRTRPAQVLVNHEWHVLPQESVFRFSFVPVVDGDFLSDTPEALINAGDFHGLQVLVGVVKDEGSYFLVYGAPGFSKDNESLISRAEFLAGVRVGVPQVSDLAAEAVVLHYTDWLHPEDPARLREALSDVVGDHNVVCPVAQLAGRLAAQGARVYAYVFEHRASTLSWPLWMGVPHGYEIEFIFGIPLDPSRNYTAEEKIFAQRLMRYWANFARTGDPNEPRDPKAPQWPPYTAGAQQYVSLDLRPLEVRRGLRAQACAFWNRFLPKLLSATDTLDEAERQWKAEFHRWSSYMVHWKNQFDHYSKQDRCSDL
Sequence of Amyloid-beta precursor protein (Homo sapiens) (P05067 whole entry): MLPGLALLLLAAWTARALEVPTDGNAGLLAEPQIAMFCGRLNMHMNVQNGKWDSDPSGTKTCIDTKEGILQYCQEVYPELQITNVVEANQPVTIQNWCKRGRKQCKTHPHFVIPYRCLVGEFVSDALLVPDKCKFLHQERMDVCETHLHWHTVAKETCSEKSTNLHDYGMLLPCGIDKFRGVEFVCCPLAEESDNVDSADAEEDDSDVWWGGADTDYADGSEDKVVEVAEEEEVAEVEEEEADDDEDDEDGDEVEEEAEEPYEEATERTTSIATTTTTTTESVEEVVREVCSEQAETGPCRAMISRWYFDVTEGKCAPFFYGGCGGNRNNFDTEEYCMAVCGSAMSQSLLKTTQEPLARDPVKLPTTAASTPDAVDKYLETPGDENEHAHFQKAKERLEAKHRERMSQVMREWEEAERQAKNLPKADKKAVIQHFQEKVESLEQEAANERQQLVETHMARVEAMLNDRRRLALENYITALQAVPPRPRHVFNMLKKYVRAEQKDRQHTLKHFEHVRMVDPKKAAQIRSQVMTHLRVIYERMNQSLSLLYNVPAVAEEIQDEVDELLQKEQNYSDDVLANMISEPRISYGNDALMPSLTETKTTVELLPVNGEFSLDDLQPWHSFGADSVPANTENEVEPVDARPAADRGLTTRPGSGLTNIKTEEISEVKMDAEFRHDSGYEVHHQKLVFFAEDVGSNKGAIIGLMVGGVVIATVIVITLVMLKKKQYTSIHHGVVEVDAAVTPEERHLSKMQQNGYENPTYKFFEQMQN

Row | Structure (SMILES) | IC50 (Cholinesterase) [µM] | IC50 (Acetylcholinesterase [1]; read-out: IC50) [µM] | EC50 (Cannabinoid receptor 1 [3]) [µM] | Ki (Cannabinoid receptor 1 [3]) [µM] | Activity (Cannabinoid receptor 1 [4]) [%] | EC50 (Cannabinoid receptor 2 [5]) [µM] | Ki (Cannabinoid receptor 2 [5]) [µM] | Activity (Cannabinoid receptor 2 [6]) [%] | IC50 (Acetylcholinesterase [1]) | IC50 [11] [µM] | inhibition [12] | inhibition at 30 µM (SH-SY5Y [14]) [%] | inhibition [16] | inhibition (SH-SY5Y [17]) | also measured
1 | CN(CCCCCCCOc1ccc(-c2oc3ccccc3c2C(=O)c2c3ccccc3cc3ccccc23)cc1)Cc1ccccc1 | 81.2 | 67.7 | > 10 | > 10 | 30.3 | > 10 | > 10 | 9.87 |  |  |  |  |  |  | Activity [2]: Toxic
2 | CN(CCCCCCCOc1ccc(-c2oc3ccccc3c2C(=O)c2ccc(-c3ccccc3)cc2)cc1)Cc1ccccc1 | 88.9 |  | 7.74 | 3.12 |  | 7.06 | 1.79 |  | Not Active |  |  |  |  |  | Activity (Cannabinoid receptor 1 [7]): 80%; Activity (Cannabinoid receptor 2 [8]): 86%
3 | CNC(=O)Oc1cccc(CN(C)CCCCCCCOc2ccc(-c3oc4ccccc4c3C(=O)c3ccc(C)cc3)cc2)c1 | 0.88 | 0.34 |  |  |  |  |  |  |  |  |  |  |  |  | inhibition (Acetylcholinesterase [9]): Active; Ratio IC50 (Acetylcholinesterase [10]): 1
4 | CN(CCCCCCCCCOc1ccc(-c2cc3ccccc3o2)cc1)Cc1ccccc1 | 55.6 |  |  |  |  |  |  |  | Not Active | 5.5 |  |  |  |  | 
5 | CN(CCCCCCCOc1cccc(-c2cc3ccccc3o2)c1)Cc1ccccc1 | 3 |  |  |  |  |  |  |  | Not Active | 3.9 | 81% |  |  |  | Ratio IC50 [13]: 2.5
6 | Cc1cccc(C(=O)c2c(-c3cccc(OCCCCCCCN(C)Cc4ccccc4)c3)oc3ccccc23)c1 | 0.4 | 102 |  |  |  |  |  |  |  |  | 48% | 46.2 | Active | Active | inhibition (SH-SY5Y [15]): Dose-dependent effect; Activity (Cannabinoid receptor 1 [3]): inactive; Activity (Cannabinoid receptor 2 [5]): inactive
7 | COc1cc(/C=C/C(=O)CC(=O)/C=C/c2ccc(O)c(OC)c2)ccc1O [CURCUMIN] |  |  |  |  |  |  |  |  |  | 10 |  |  |  |  | 
8 | CN(CCCCCCCOc1cccc(-c2oc3ccccc3c2C(=O)c2ccccc2)c1)Cc1ccccc1 | 2.88 | 0.24 |  |  |  |  |  |  |  |  | 35% | 48.4 | Active | Active | inhibition (SH-SY5Y [15]): Dose-dependent effect; Activity (Cannabinoid receptor 1 [3]): inactive; Activity (Cannabinoid receptor 2 [5]): inactive
9 | CCN(CC)Cc1cccc(C(=O)c2c(-c3ccc(OCCCCCCCN(C)Cc4ccccc4)cc3)oc3ccccc23)c1 | 3.18 | 53 | > 10 | > 10 | 29.8 | > 10 | > 10 | 47.3 |  |  | Active |  |  |  | 
10 | CN(CCCCCCCOc1ccc(-c2oc3ccccc3c2C(=O)c2ccccc2)cc1)Cc1ccccc1 |  |  | 0.79 | 0.32 | 8.72 | > 10 | > 10 | 47.3 |  | 12.5 | 47% | 58.2 | Active | Active | 
